Non-standard residues stand in square brackets, D forms with d. Residues, ends and D or L forms follow the SMILES beside them. *: point of attachment. Ala(1-Adamantyl) = N[C@@H](CC12CC3CC(CC(C3)C1)C2)C(=O)O; Sta = CC(C)C[C@H](N)[C@@H](O)CC(=O)O; Adoc = O=C(OC12CC3CC(CC(C3)C1)C2)*; NMeF = CN[C@@H](Cc1ccccc1)C(=O)O; X1 = CC(C)(C)OC(=O)NCCS(=O)(=O)*; αMeF = C[C@](N)(Cc1ccccc1)C(=O)O; Phg = N[C@H](C(=O)O)c1ccccc1; Isovaleryl = CC(C)CC(=O)*; Nle = CCCC[C@H](N)C(=O)O; Nva = CCC[C@H](N)C(=O)O; Cbz = O=C(OCc1ccccc1)*; Boc = CC(C)(C)OC(=O)*; Moc = COC(=O)*
Key:
Renin [1] = molecular target: T1, Renin (Homo sapiens, UniProt P00797); assay: In vitro inhibitory activity against monkey (Callithrix jacchus) plasma renin; type: cell-free; conditions: target entry is the homologue from another species
T1 sequence (P00797 whole entry): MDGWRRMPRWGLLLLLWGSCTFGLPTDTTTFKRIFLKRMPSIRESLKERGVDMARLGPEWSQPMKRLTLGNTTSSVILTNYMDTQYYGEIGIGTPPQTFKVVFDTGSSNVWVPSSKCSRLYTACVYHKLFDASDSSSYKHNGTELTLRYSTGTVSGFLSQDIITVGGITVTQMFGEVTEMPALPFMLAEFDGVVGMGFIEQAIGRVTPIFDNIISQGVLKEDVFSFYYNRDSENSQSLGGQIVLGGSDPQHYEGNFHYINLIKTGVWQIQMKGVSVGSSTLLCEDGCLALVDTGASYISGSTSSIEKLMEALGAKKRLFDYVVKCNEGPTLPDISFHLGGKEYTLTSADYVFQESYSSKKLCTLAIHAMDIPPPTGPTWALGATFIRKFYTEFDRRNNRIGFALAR
Procedure, shortened: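 Pooled plasma from animals whose plasma renin activity was stimulated with furosemide, incubated at 37 °C in pH 7.4 phosphate buffer with phenylmethanesulfonyl fluoride as angiotensinase inhibitor and increasing inhibitor concentrations. Angiotensin I generated was measured by RIA (Haber method). IC50 came from nonlinear logit vs log-concentration regression over five to seven concentrations.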

Renin [2] = molecular target: T1, Renin; assay: In vitro inhibitory activity against dog plasma renin; type: cell-free, Canis lupus familiaris; conditions: target entry is the homologue from another species
Renin [3] = molecular target: T1, Renin; assay: In vitro inhibitory activity against man (human) plasma renin; type: cell-free
Renin [4] = molecular target: T1, Renin; assay: In vitro inhibitory activity against human plasma renin; type: cell-free
Renin [5] = molecular target: T2, Renin (Rattus norvegicus, UniProt P08424); assay: In vitro inhibitory activity against rat plasma renin; type: cell-free
T2 sequence (P08424 whole entry): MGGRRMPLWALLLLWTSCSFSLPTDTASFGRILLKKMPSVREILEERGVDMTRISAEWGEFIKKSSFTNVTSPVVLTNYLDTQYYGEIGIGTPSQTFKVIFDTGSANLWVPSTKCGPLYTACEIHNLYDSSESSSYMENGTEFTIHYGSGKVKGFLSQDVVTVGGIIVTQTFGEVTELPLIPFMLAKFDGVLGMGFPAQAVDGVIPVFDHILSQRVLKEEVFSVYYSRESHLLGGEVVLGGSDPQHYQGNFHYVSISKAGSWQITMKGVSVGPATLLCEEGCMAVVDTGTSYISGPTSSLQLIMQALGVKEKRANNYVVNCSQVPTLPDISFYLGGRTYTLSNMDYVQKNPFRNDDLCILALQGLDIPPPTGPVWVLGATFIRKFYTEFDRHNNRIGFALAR

Renin [6] = molecular target: T1, Renin; assay: In vitro inhibitory activity against monkey plasma renin; type: cell-free, Cercopithecidae; conditions: target entry is the homologue from another species
Renin [7] = molecular target: T2, Renin; assay: Inhibition of rat plasma renin activity
Renin [8] = molecular target: T1, Renin; assay: Inhibition of man plasma renin activity; type: cell-free
Renin [9] = molecular target: T1, Renin; assay: Inhibition of monkey plasma renin activity; type: cell-free, Cercopithecidae; conditions: target entry is the homologue from another species
Renin [10] = molecular target: T1, Renin; assay: Inhibition of dog plasma renin activity; type: cell-free, Canis lupus familiaris; conditions: target entry is the homologue from another species

SMILES | IC50 (Renin [4]) [nM] | further results
COC(=O)CC(O)[C@H](CC(C)C)NC(=O)[C@H](C)NC(=O)CC(O)[C@H](CC(C)C)NC(=O)[C@H](Cc1ccccc1)NC(=O)[C@@H](Cc1ccccc1)NC(=O)OC(C)(C)C (stereo not given in full) | > 10000 | 
COC(=O)C[C@H](O)[C@H](CC(C)C)NC(=O)[C@H](C)NC(=O)C[C@H](O)[C@H](CC(C)C)NC(=O)[C@H](Cc1ccccc1)NC(=O)[C@](C)(Cc1ccccc1)NC(=O)OC(C)(C)C (Boc-[αMeF]F[Sta]A[Sta]-OMe) | > 10000 | 
COC(=O)CC(O)[C@H](CC(C)C)NC(=O)[C@H](C)NC(=O)CC(O)[C@H](CC(C)C)NC(=O)[C@@H](Cc1ccccc1)NC(=O)[C@H](Cc1ccccc1)NC(=O)OCc1ccccc1 (stereo not given in full) | > 10000 | 
CCCC[C@H](NC(=O)[C@@H](N)Cc1ccccc1)C(=O)N[C@@H](CC(C)C)[C@@H](O)CC(=O)N[C@@H](C)C(=O)N[C@@H](CC(C)C)[C@@H](O)CC(=O)OC (H-F[Nle][Sta]A[Sta]-OMe) | 7700 | 
COC(=O)C[C@H](O)[C@H](CC(C)C)NC(=O)[C@H](C)NC(=O)C[C@H](O)[C@H](CC(C)C)NC(=O)[C@H](CCCCN)NC(=O)[C@H](Cc1ccccc1)NC(=O)CC(C)C (Isovaleryl-FK[Sta]A[Sta]-OMe) | > 10000 | 
COC(=O)C[C@H](O)[C@H](CC(C)C)NC(=O)[C@H](C)NC(=O)C[C@H](O)[C@H](CC(C)C)NC(=O)[C@H](Cc1ccccc1)NC(=O)[C@@H](NC(=O)OC(C)(C)C)c1ccccc1 (Boc-[Phg]F[Sta]A[Sta]-OMe) | > 10000 | 
COC(=O)CC(O)[C@H](CC(C)C)NC(=O)[C@H](C)NC(=O)CC(O)[C@H](CC(C)C)NC(=O)[C@@H](NS(=O)(=O)CCNC(=O)OCc1ccccc1)C(C)C (stereo not given in full) | > 10000 | 
COC(=O)C[C@H](O)[C@H](CC(C)C)NC(=O)[C@H](C)NC(=O)C[C@H](O)[C@H](CC(C)C)NC(=O)[C@H](Cc1ccccc1)NC(=O)[C@H](Cc1ccccc1)N(C)C(=O)OC(C)(C)C (Boc-[NMeF]F[Sta]A[Sta]-OMe) | > 10000 | IC50 (Renin [6]): 15 µM; IC50 (Renin [3]): 15000 nM; IC50 (Renin [5]): 17000 nM
COC(=O)C[C@H](O)[C@H](CC(C)C)NC(=O)[C@H](C)NC(=O)C[C@H](O)[C@H](CC(C)C)NC(=O)[C@H](Cc1c[nH]c2ccccc12)NC(=O)[C@H](Cc1c[nH]c2ccccc12)NC(=O)OC(C)(C)C (Boc-WW[Sta]A[Sta]-OMe) |  | IC50 (Renin [7]): 1000 nM
COC(=O)C[C@H](O)[C@H](CC(C)C)NC(=O)[C@H](C)NC(=O)C[C@H](O)[C@H](CC(C)C)NC(=O)[C@@H](NC(=O)[C@H](Cc1c[nH]c2ccccc12)NC(=O)OCc1ccccc1)C(C)C (Cbz-WV[Sta]A[Sta]-OMe) |  | IC50 (Renin [7]): 22 nM; IC50 (Renin [10]): 42 nM; IC50 (Renin [8]): 150 nM; IC50 (Renin [9]): 25 nM
COC(=O)C[C@H](O)[C@H](CC(C)C)NC(=O)[C@H](C)NC(=O)C[C@H](O)[C@H](CC(C)C)NC(=O)[C@@H]1CCCN1C(=O)[C@H](Cc1ccccc1)NC(=O)OCc1ccccc1 (Cbz-FP[Sta]A[Sta]-OMe) | 10000 | 

Second part, led by results:

IC50 (Renin [4]) [nM] | SMILES | further results
42 | CCC[C@H](N[C@@H](CC(C)C)[C@@H](O)CC(=O)N[C@@H](C)C(=O)N[C@@H](CC(C)C)[C@@H](O)CC(=O)OC)C(=O)N[C@@H](Cc1ccccc1)C(=O)NC(=O)CC(C)C | IC50 (Renin [1]): 30 nM; IC50 (Renin [2]): 58 nM; IC50 (Renin [3]): 42 nM; IC50 (Renin [5]): 880 nM
30 | CCCC[C@H](NC(=O)[C@H](Cc1ccccc1)NC(=O)OC(C)(C)C)C(=O)N[C@@H](CC(C)C)[C@@H](O)CC(=O)N[C@@H](C)C(=O)N[C@@H](CC(C)C)[C@@H](O)CC(=O)O (Boc-F[Nle][Sta]A[Sta]-OH) | 
3000 | COC(=O)C[C@H](O)[C@H](CC(C)C)NC(=O)[C@H](C)NC(=O)C[C@H](O)[C@H](CC(C)C)NC(=O)[C@H](Cc1ccccc1)NC(=O)[C@H](Cc1ccccc1)NC(=O)OC12CC3CC(CC(C3)C1)C2 (Adoc-FF[Sta]A[Sta]-OMe) | 
260 | CCC[C@H](NC(=O)[C@H](Cc1ccccc1)NC(=O)OC)C(=O)N[C@@H](CC(C)C)[C@@H](O)CC(=O)N[C@@H](C)C(=O)N[C@@H](CC(C)C)[C@@H](O)CC(=O)OC (Moc-F[Nva][Sta]A[Sta]-OMe) | 
200 | COC(=O)CC(O)[C@H](CC(C)C)NC(=O)[C@H](C)NC(=O)CC(O)[C@H](CC(C)C)NC(=O)CCCNC(=O)[C@H](Cc1ccccc1)NC(=O)CC(C)C (stereo not given in full) | 
250 | COC(=O)C[C@H](O)[C@H](CC(C)C)NC(=O)[C@H](C)NC(=O)C[C@H](O)[C@H](CC(C)C)NC(=O)[C@H](Cc1c[nH]cn1)NC(=O)[C@H](CC12CC3CC(CC(C3)C1)C2)NC(=O)OC(C)(C)C (Boc-[Ala(1-Adamantyl)]H[Sta]A[Sta]-OMe) | IC50 (Renin [2]): 650 nM; IC50 (Renin [3]): 250 nM; IC50 (Renin [5]): 2200 nM
180 | COC(=O)C[C@H](O)[C@H](CC(C)C)NC(=O)[C@H](C)NC(=O)C[C@H](O)[C@H](CC(C)C)NC(=O)[C@H](Cc1ccccc1)NC(=O)[C@H](Cc1ccccc1)NS(=O)(=O)CCNC(=O)OC(C)(C)C (X1-FF[Sta]A[Sta]-OMe) | 
140 | COC(=O)C[C@H](O)[C@H](CC(C)C)NC(=O)[C@H](C)NC(=O)C[C@H](O)[C@H](CC(C)C)NC(=O)[C@H](Cc1c[nH]cn1)NC(=O)[C@H](Cc1c[nH]c2ccccc12)NC(=O)OC(C)(C)C (Boc-WH[Sta]A[Sta]-OMe) | IC50 (Renin [7]): 1300 nM; IC50 (Renin [8]): 140 nM; IC50 (Renin [9]): 110 nM
1400 | COC(=O)C[C@H](O)[C@H](CC(C)C)NC(=O)[C@H](C)NC(=O)C[C@H](O)[C@H](CC(C)C)NC(=O)[C@H](Cc1c[nH]c2ccccc12)NC(=O)[C@H](Cc1ccccc1)NC(=O)OCc1ccccc1 (Cbz-FW[Sta]A[Sta]-OMe) | 
190 | COC(=O)C[C@H](O)[C@H](CC(C)C)NC(=O)[C@H](C)NC(=O)C[C@H](O)[C@H](CC(C)C)NC(=O)[C@H](Cc1ccccc1)NC(=O)[C@H](Cc1ccccc1)NC(=O)OC(C)(C)C | IC50 (Renin [2]): 76 nM; IC50 (Renin [6]): 0.13 µM; IC50 (Renin [5]): 190 nM
51 | CCC[C@H](NC(=O)[C@H](Cc1ccccc1)NC(=O)OC(C)(C)C)C(=O)N[C@@H](CC(C)C)[C@@H](O)CC(=O)N[C@@H](C)C(=O)N[C@@H](CC(C)C)[C@@H](O)CC(=O)OC (Boc-F[Nva][Sta]A[Sta]-OMe) | 
4700 | COC(=O)CC(O)[C@H](CC(C)C)NC(=O)[C@H](C)NC(=O)CC(O)[C@H](CC(C)C)NC(=O)CNC(=O)[C@H](Cc1ccccc1)NC(=O)CC(C)C (stereo not given in full) | 
75 | COC(=O)C[C@H](O)[C@H](CC(C)C)NC(=O)[C@H](C)NC(=O)C[C@H](O)[C@H](CC(C)C)NC(=O)[C@H](CC(C)C)NC(=O)[C@H](Cc1ccccc1)NC(=O)CC(C)C (Isovaleryl-FL[Sta]A[Sta]-OMe) | 
1400 | COC(=O)C[C@H](O)[C@H](CC(C)C)NC(=O)[C@H](C)NC(=O)C[C@H](O)[C@H](CC(C)C)NC(=O)[C@H](Cc1ccccc1)NC(=O)[C@H](Cc1ccccc1)NC(C)=O (Ac-FF[Sta]A[Sta]-OMe) | 
320 | COC(=O)C[C@H](O)[C@H](CC(C)C)NC(=O)[C@H](C)NC(=O)C[C@H](O)[C@H](CC(C)C)NC(=O)[C@H](Cc1ccccc1)NC(=O)[C@H](Cc1ccccc1)NC(=O)CC(C)C (Isovaleryl-FF[Sta]A[Sta]-OMe) | 

— ChEMBL document CHEMBL1123300 (J Med Chem, 1986)
